Our source for the IC50 and EC50 values is ChEMBL document CHEMBL1932928, “II. Novel HCV NS5B polymerase inhibitors: discovery of indole C2 acyl sulfonamides” (Bioorg Med Chem Lett, 2012).

pEC50, pIC50: −log10 of the molar value.

The nature of assay [1]: Inhibition of HCV NS5B Cdelta21 RNA polymerase activity assessed as incorporation of [33P]-CTP into heteropolymer RNA template after 150 mins. The arrangement: species or system Hepacivirus hominis. The method, boiled down:
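Radiolabeled nucleotide incorporation using 30 nM NS5B (Δ21) with 100 nM heteropolymer RNA template and 0.25 mM trinucleotide initiator. Buffer: 20 mM HEPES pH 7.3, 7.5 mM DTT, 20 units/mL RNasin, 10 mM MgCl₂, 60 mM NaCl, BSA, GTP/ATP/UTP, [³³P]-CTP with 20 nM CTP. Run 150 min at room temperature, EDTA-stopped, filter-washed, incorporated label counted. IC50 from 10 twofold dilutions in duplicate.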

In another assay the test system is Hepatitis C virus. The assay can be described thus: Antiviral activity against HCV 1b con1 assessed as inhibition of viral RNA replication after 3 days by RT-PCR analysis. In kind it is functional, organism-based, Hepacivirus hominis. To be noted: Con1, 72 h. An outline of the steps: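 Genotype 1b-Con1 replicon cells were seeded at 5000/well one day before dosing. Inhibitor was added at 0.5% final DMSO in medium with 5% FBS, and cells were harvested after 3 days. Replicon RNA was quantified by Taqman real-time RT-PCR normalized to GAPDH RNA. EC50 came from 10 serial twofold dilutions in duplicate.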

With `Nc1cc(Cn2c(C(=O)NS(=O)(=O)c3ccc(O)cc3)c(-c3ccc[nH]c3=O)c3cc(Cl)ccc32)ccn1`, the pIC50 in assay [1] was 7.62. For the same compound, the pEC50 with Hepatitis C virus was 7.00.

For `N#Cc1c(-c2ccc[nH]c2=O)c2cc(Cl)ccc2n1Cc1ccnc(N)c1`, the pIC50 in assay [1] was less than 4.70. Also, in the assay with Hepatitis C virus, the pEC50 was 5.08.

As for `CCOC(=O)c1c(-c2ccc[nH]c2=O)c2cc(Cl)ccc2n1Cc1ccnc(N)c1`, in assay [1], the pIC50 is less than 4.70.

As to `CS(=O)(=O)NC(=O)c1c(-c2ccc[nH]c2=O)c2cc(Cl)ccc2n1Cc1ccnc(N)c1`, the pIC50 in assay [1] is 7.74. Also, the pEC50 with Hepatitis C virus was 6.52.

Take `Nc1cc(Cn2c(CC(=O)O)c(-c3ccc[nH]c3=O)c3cc(Cl)ccc32)ccn1`: the pIC50 in assay [1] is 5.15.

`CS(=O)(=O)NC(=O)Cc1c(-c2ccc[nH]c2=O)c2cc(Cl)ccc2n1Cc1ccnc(N)c1`: the pIC50 in assay [1] is 5.66.

Take `CS(=O)(=O)NCc1c(-c2ccc[nH]c2=O)c2cc(Cl)ccc2n1Cc1ccnc(N)c1`: the pIC50 in assay [1] was less than 4.70.

Turning to `Nc1cc(Cn2c(C(=O)NS(N)(=O)=O)c(-c3ccc[nH]c3=O)c3cc(Cl)ccc32)ccn1`, the pIC50 in assay [1] is 7.54. Moreover, the pEC50 with Hepatitis C virus is 5.66.

For `Nc1cc(Cn2c(C3=NS(=O)(=O)c4ccccc4N3)c(-c3ccc[nH]c3=O)c3cc(Cl)ccc32)ccn1`, in assay [1], the pIC50 is 7.92. Moreover, the pEC50 in the assay on Hepatitis C virus was 6.22.

Consider `CS(=O)(=O)NC(=O)c1c(-c2ccc[nH]c2=O)c2cc(Cl)ccc2n1Cc1ccccc1F`, for which, in assay [1], the pIC50 is 7.48. Further, in the assay on Hepatitis C virus, the pEC50 is 6.64.

`CS(=O)(=O)NC(=O)c1c(-c2ccc[nH]c2=O)c2cc(Cl)ccc2n1Cc1ccc(F)cc1F`: in assay [1], the pIC50 is 7.39. Further, the pEC50 with Hepatitis C virus is 5.66.

In the case of `CCNS(=O)(=O)c1c(-c2ccc[nH]c2=O)c2cc(Cl)ccc2n1Cc1ccc(F)cc1F`, in assay [1], the pIC50 was 5.52.

As for `NS(=O)(=O)c1c(-c2ccc[nH]c2=O)c2cc(Cl)ccc2n1Cc1ccc(F)cc1F`, the pIC50 in assay [1] was 5.57.

Turning to `O=c1[nH]cccc1-c1c(-c2nc3ccccc3[nH]2)n(Cc2ccc(F)cc2F)c2ccc(Cl)cc12`, the pIC50 in assay [1] was 6.24. Besides, in the assay on Hepatitis C virus, the pEC50 was 5.10.

Regarding `CS(=O)(=O)NC(=O)c1c(-c2c[nH]c(=O)[nH]c2=O)c2cc(Cl)ccc2n1Cc1ccnc(N)c1`, the negative-log IC50 (pIC50) in assay [1] is 7.57. For the same compound, the pEC50 in the assay on Hepatitis C virus was 5.52.

As for `CS(=O)(=O)NC(=O)c1c(-c2ccc[nH]c2=O)c2cc(C(F)(F)F)ccc2n1Cc1ccccc1F`, in assay [1], the pIC50 was 8.22. In addition, in the assay with Hepatitis C virus, the pEC50 was 6.92.

Take `CS(=O)(=O)NC(=O)c1c(-n2c(=O)[nH]c3cscc3c2=O)c2cc(C(F)(F)F)ccc2n1Cc1ccccc1F`: the negative-log IC50 (pIC50) in assay [1] is 7.82. Also, the pEC50 in the assay with Hepatitis C virus was 6.15.

Consider `CCS(=O)(=O)NC(=O)c1c(-c2ccc[nH]c2=O)c2cc(Cl)ccc2n1Cc1ccnc(N)c1`, for which, in assay [1], the pIC50 was 7.74. The pEC50 with Hepatitis C virus is 6.22.

With `CC(C)(C)S(=O)(=O)NC(=O)c1c(-c2ccc[nH]c2=O)c2cc(Cl)ccc2n1Cc1ccnc(N)c1`, the pIC50 in assay [1] was 7.51. The pEC50 in the assay on Hepatitis C virus was 6.00.

On to `Nc1cc(Cn2c(C(=O)NS(=O)(=O)c3ccccc3)c(-c3ccc[nH]c3=O)c3cc(Cl)ccc32)ccn1`, for which the pIC50 in assay [1] was 7.80. Besides, the pEC50 in the assay on Hepatitis C virus was 6.40.

Turning to `Nc1cc(Cn2c(C(=O)NS(=O)(=O)Cc3ccccc3)c(-c3ccc[nH]c3=O)c3cc(Cl)ccc32)ccn1`, the pIC50 in assay [1] is 7.62. In addition, the pEC50 in the assay on Hepatitis C virus is 5.92.

Turning to `O=C(NS(=O)(=O)C1CC1)c1c(-c2ccc[nH]c2=O)c2cc(Cl)ccc2n1Cc1ccccc1F`, the pIC50 in assay [1] is 8.30. The pEC50 with Hepatitis C virus is 6.57.

In the case of `CC(C)S(=O)(=O)NC(=O)c1c(-c2ccc[nH]c2=O)c2cc(Cl)ccc2n1Cc1ccccc1F`, the pIC50 in assay [1] is 7.89. Besides, the negative logarithm of the EC50 (pEC50) with Hepatitis C virus is 6.40.

As to `O=C(NS(=O)(=O)C1CCCC1)c1c(-c2ccc[nH]c2=O)c2cc(Cl)ccc2n1Cc1ccccc1F`, the pIC50 in assay [1] was 7.55. Moreover, the pEC50 with Hepatitis C virus was 5.85.

Take `O=C(NS(=O)(=O)CCCCl)c1c(-c2ccc[nH]c2=O)c2cc(Cl)ccc2n1Cc1ccccc1F`: the pIC50 in assay [1] was 8.10. For the same compound, the pEC50 in the assay on Hepatitis C virus was 5.55.

`CS(=O)(=O)NCCS(=O)(=O)NC(=O)c1c(-c2ccc[nH]c2=O)c2cc(Cl)ccc2n1Cc1ccccc1F`: in assay [1], the pIC50 was 8.30. Moreover, the pEC50 in the assay with Hepatitis C virus was 6.33.

For the compound `COc1ccc(S(=O)(=O)NC(=O)c2c(-c3ccc[nH]c3=O)c3cc(Cl)ccc3n2Cc2ccnc(N)c2)cc1`, the pIC50 in assay [1] was 7.66. The pEC50 in the assay with Hepatitis C virus was 6.30.

With `Cc1ccc(S(=O)(=O)NC(=O)c2c(-c3ccc[nH]c3=O)c3cc(Cl)ccc3n2Cc2ccnc(N)c2)cc1`, the pIC50 in assay [1] was 7.72. Also, the negative-log EC50 (pEC50) in the assay on Hepatitis C virus is 6.22.

Take `Nc1cc(Cn2c(C(=O)NS(=O)(=O)c3ccccc3F)c(-c3ccc[nH]c3=O)c3cc(Cl)ccc32)ccn1`: the pIC50 in assay [1] was 7.51. In the assay on Hepatitis C virus, the pEC50 is 6.10.

Regarding `Nc1cc(Cn2c(C(=O)NS(=O)(=O)c3cccc(Cl)c3)c(-c3ccc[nH]c3=O)c3cc(Cl)ccc32)ccn1`, in assay [1], the pIC50 was 7.37. Also, the pEC50 in the assay on Hepatitis C virus is 5.82.

Take `Nc1cc(Cn2c(C(=O)NS(=O)(=O)c3cc(F)ccc3F)c(-c3ccc[nH]c3=O)c3cc(Cl)ccc32)ccn1`: the pIC50 in assay [1] is 7.55. Also, the pEC50 with Hepatitis C virus was 6.15.

Consider `Nc1cc(Cn2c(C(=O)NS(=O)(=O)c3cc(F)cc(F)c3)c(-c3ccc[nH]c3=O)c3cc(Cl)ccc32)ccn1`, for which the pIC50 in assay [1] is 7.59. Also, the pEC50 in the assay on Hepatitis C virus was 6.15.

Regarding `Nc1cc(Cn2c(C(=O)NS(=O)(=O)c3ccc(F)cc3F)c(-c3ccc[nH]c3=O)c3cc(Cl)ccc32)ccn1`, the pIC50 in assay [1] is 7.31. In addition, the pEC50 in the assay on Hepatitis C virus was 5.80.

With `Cc1cc(F)ccc1S(=O)(=O)NC(=O)c1c(-c2ccc[nH]c2=O)c2cc(Cl)ccc2n1Cc1ccnc(N)c1`, the pIC50 in assay [1] was 7.47. Moreover, the pEC50 with Hepatitis C virus was 5.72.

With `Nc1cc(Cn2c(C(=O)NS(=O)(=O)c3ccccc3N)c(-c3ccc[nH]c3=O)c3cc(Cl)ccc32)ccn1`, the pIC50 in assay [1] is 7.55. The pEC50 in the assay with Hepatitis C virus is 5.77.

Consider `Nc1cccc(S(=O)(=O)NC(=O)c2c(-c3ccc[nH]c3=O)c3cc(Cl)ccc3n2Cc2ccnc(N)c2)c1`, for which the pIC50 in assay [1] is 7.44. Also, the pEC50 in the assay with Hepatitis C virus was 6.00.

As to `Nc1ccc(S(=O)(=O)NC(=O)c2c(-c3ccc[nH]c3=O)c3cc(Cl)ccc3n2Cc2ccnc(N)c2)cc1`, the pIC50 in assay [1] was 7.46. The pEC50 in the assay on Hepatitis C virus is 6.40.

In the case of `N#Cc1ccc(S(=O)(=O)NC(=O)c2c(-c3ccc[nH]c3=O)c3cc(Cl)ccc3n2Cc2ccnc(N)c2)cc1`, the pIC50 in assay [1] is 7.44. The pEC50 in the assay on Hepatitis C virus is 5.77.

As to `COC(=O)c1ccc(S(=O)(=O)NC(=O)c2c(-c3ccc[nH]c3=O)c3cc(Cl)ccc3n2Cc2ccnc(N)c2)cc1`, in assay [1], the pIC50 is 7.49. Also, the pEC50 in the assay on Hepatitis C virus is 5.96.

As for `COC(=O)c1cccc(S(=O)(=O)NC(=O)c2c(-c3ccc[nH]c3=O)c3cc(Cl)ccc3n2Cc2ccnc(N)c2)c1`, the pIC50 in assay [1] was 7.57. In addition, in the assay with Hepatitis C virus, the pEC50 is 6.52.

As for `Nc1cc(Cn2c(C(=O)NS(=O)(=O)c3cccc(S(N)(=O)=O)c3)c(-c3ccc[nH]c3=O)c3cc(Cl)ccc32)ccn1`, the pIC50 in assay [1] was 7.47. Also, in the assay on Hepatitis C virus, the pEC50 is 5.72.

In the case of `CS(=O)(=O)Nc1cccc(S(=O)(=O)NC(=O)c2c(-c3ccc[nH]c3=O)c3cc(Cl)ccc3n2Cc2ccnc(N)c2)c1`, the pEC50 in the assay with Hepatitis C virus is 7.96.

On to `CS(=O)(=O)Nc1ccc(S(=O)(=O)NC(=O)c2c(-c3ccc[nH]c3=O)c3cc(Cl)ccc3n2Cc2ccnc(N)c2)cc1`, for which the pIC50 in assay [1] is 7.70. For the same compound, in the assay with Hepatitis C virus, the pEC50 was 6.30.

On to `CS(=O)(=O)Nc1cccc(S(=O)(=O)NC(=O)c2c(-c3ccc[nH]c3=O)c3cc(Cl)ccc3n2Cc2ccccc2F)c1`, for which the pIC50 in assay [1] was 7.74. Moreover, in the assay with Hepatitis C virus, the pEC50 is 7.70.

As usually defined, the pIC50 is the IC50 on a negative log10 scale, so that one unit is a factor of ten. In general, pEC50 refers to −log10 of the EC50, conventionally taken in molar units.
